Compound activity from PubChem BioAssay.
p-CIP stab down – lowers stability of the mouse p/CIP coactivator protein | Q05BA5 | F442A p/CIP-EGFP cells, EGFP fluorescence, 16 h | decrease of EGFP signal, % at 10 µM | actives 0.01% (n = 290,000) | AID 1984;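 active = EGFP signal decrease of at least 30% at 10 µM or well 3 SD below plate mean, unless failing retest; inactive = the rest, including hits failing retest or dose response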
Dynein cargo inh – dynein cargo transport inhibition | 3617.4 mouse cells, GR-EGFP nuclear translocation imaging; test concentration mostly 20 µM; stimulated with dexamethasone, 1 µM; hits give low values | actives 0.47% (n = 220,000) | z-score, hits read low;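 active = plate z-score of nuclear minus cytoplasmic receptor signal below a set negative limit, without overly bright fluorescence or cell loss, cut at about -3.5 in these data, passing the limit was not always enough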;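 note: z-score of nuclear minus cytoplasmic ring GR-EGFP intensity difference per well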
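Also added: dexamethasone, 1.0 µM final. Medium: tet-free, stripped-serum medium. Detection: fixed, Hoechst-stained cells imaged at 10x for EGFP. Read-out: nuclear-to-cytoplasmic GR-EGFP distribution per well. Times: induction 48 h, compound 1 h, agonist 30 min.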
XBP1 UPR activ – adaptive UPR (XBP1) activation. CHO-XBP1 luciferase reporter, IRE1-XBP1 UPR activation, luminescence; percent of tunicamycin response, DMSO as zero. activation, % at 20 µM. actives 0.33% (n = 330,000). AID 463104;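 active = versus positive control, 20 µM dose yields 30% or more activation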
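Material: CHO-XBP1 cells stably carrying IRE1-XBP1-driven luciferase reporter | Medium: F12 with 10% serum | Compound dosing: 20 µM single concentration, DMSO 1% | Incubation: Overnight seeding at 37 °C, 6 h compound treatment at 37 °C | Detection: Steady-Glo luminescence read | Read-out basis: % activation of reporter signal versus tunicamycin and DMSO controls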
CHOP UPR activ – activators of apoptotic arm of unfolded protein response (CHOP); CHO-CHOP luciferase reporter, UPR activation, luminescence; percent of tunicamycin response over DMSO baseline; activation, % at 10 µM; actives 0.34% (n = 330,000); AID 449763;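 active = at 10 µM dose, activation of 40% or more, normalized to positive control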
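System: CHO-CHOP luciferase reporter cell line | Buffer or medium: F12 medium containing 10% fetal bovine serum | Doses: One dose, 10 µM in 0.5% DMSO | Times: 6 h compound exposure at 37 °C after overnight seeding | Signal: Luciferase luminescence | Read-out: % activation vs tunicamycin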
B2AR ag – agonists of human beta-2 adrenergic receptor inducing internalization; P07550; Am2.2-beta2AR cells, FAP receptor internalization, flow cytometry; response, % (no concentration beside the values); actives 0.43% (n = 340,000); AID 504454;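 active = response above a set limit, near 3 SD of response in nonfluorescent compounds, cut at about 42% in these data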
CHOP inh – inhibitors of CHOP induction in ER stress response; CHO-K1 CHOP-promoter luciferase, tunicamycin-induced, 15-18 h; inhibition, % at 10 µM; actives 3.8% (n = 220,000);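 active = compounds that reduced the stress-induced luciferase reporter signal by more than about 70% of percent inhibition, limit read from the data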
A number is an active result. Many of the other results were omitted from the sample, so hits are more common in it than they were.

How did O=C(NCCCNc1ccc([N+](=O)[O-])cc1)C(F)(F)F do in these assays?
p-CIP stab down: inactive; Dynein cargo inh: inactive; XBP1 UPR activ: inactive; CHOP UPR activ: inactive; B2AR ag: inactive; CHOP inh: inactive

How did O=c1/c(=C\c2ccc(O)cc2)sc2nc(-c3ccccc3)c(-c3ccccc3)n12 do in these assays?
p-CIP stab down: inactive; Dynein cargo inh: inactive; XBP1 UPR activ: inactive; CHOP UPR activ: inactive; B2AR ag: inactive; CHOP inh: 91.4

What do the screens show for `Clc1ccc(-c2onc3c2CCCC3)cc1`?
p-CIP stab down: inactive; Dynein cargo inh: inactive; XBP1 UPR activ: inactive; CHOP UPR activ: inactive; B2AR ag: inactive; CHOP inh: 77.7

What do the screens show for `O=c1c2c(-c3cccs3)csc2ncn1/N=C/c1ccc(OC(F)F)cc1`?
p-CIP stab down: inactive; Dynein cargo inh: inactive; XBP1 UPR activ: inactive; CHOP UPR activ: inactive; B2AR ag: inactive; CHOP inh: 77.4

What do the screens show for `N#Cc1c(NCCN)nc(NCc2ccccc2)c2c1CCN(Cc1ccccc1)C2`?
p-CIP stab down: inactive; Dynein cargo inh: inactive; B2AR ag: inactive

Results for Cc1cccc(-c2noc(CN(C(=O)CCc3ccccc3)C(C)C)n2)c1 ?
p-CIP stab down: inactive; Dynein cargo inh: inactive; XBP1 UPR activ: inactive; CHOP UPR activ: inactive; B2AR ag: inactive; CHOP inh: 70

Results for O=C(Cc1cccs1)NNC(=S)NC(=O)c1ccccc1 ?
p-CIP stab down: inactive; Dynein cargo inh: inactive; XBP1 UPR activ: inactive; CHOP UPR activ: inactive; B2AR ag: inactive; CHOP inh: inactive

How did Cc1cccc(-c2nnc3sc(-c4ccccc4)nn23)c1 do in these assays?
p-CIP stab down: inactive; Dynein cargo inh: inactive; XBP1 UPR activ: inactive; CHOP UPR activ: inactive; B2AR ag: inactive; CHOP inh: 77.0

What do the screens show for `Cc1cccc(C)c1NC(=O)CSc1nc(COc2ccccc2)nc2ccccc12`?
p-CIP stab down: inactive; Dynein cargo inh: inactive; XBP1 UPR activ: inactive; CHOP UPR activ: inactive; B2AR ag: inactive; CHOP inh: 88.5

What do the screens show for `Nc1nc(Cn2nnc(-c3ccccc3F)n2)nc(N2CCOCC2)n1`?
p-CIP stab down: inactive; Dynein cargo inh: inactive; XBP1 UPR activ: inactive; CHOP UPR activ: inactive; B2AR ag: 51.6; CHOP inh: inactive

Results for O=c1oc2ccc3ccccc3c2cc1-c1nnc(-c2ccccc2)o1 ?
p-CIP stab down: inactive; Dynein cargo inh: inactive; XBP1 UPR activ: inactive; CHOP UPR activ: inactive; B2AR ag: inactive; CHOP inh: inactive

What do the screens show for `Cc1cccc(C(=O)NC(=S)NNC(=O)c2ccccc2Cl)c1`?
p-CIP stab down: inactive; Dynein cargo inh: inactive; XBP1 UPR activ: inactive; CHOP UPR activ: inactive; B2AR ag: inactive; CHOP inh: 86

What do the screens show for `CC(C)CC(NC(N)=O)C(=O)OCC(=O)N(Cc1ccccc1)Cc1ccccc1` (stereo unspecified)?
p-CIP stab down: inactive; Dynein cargo inh: inactive; XBP1 UPR activ: inactive; CHOP UPR activ: inactive; B2AR ag: inactive; CHOP inh: inactive

Results for O=C(N/N=C/c1ccc(Cl)cc1)c1cc(-c2cccnc2)nc2ccccc12 ?
p-CIP stab down: inactive; Dynein cargo inh: inactive; XBP1 UPR activ: inactive; CHOP UPR activ: inactive; B2AR ag: inactive; CHOP inh: 83.9

What do the screens show for `O=C(COn1nnc2ccccc21)N1CCN(Cc2ccccc2)CC1`?
p-CIP stab down: inactive; Dynein cargo inh: inactive; XBP1 UPR activ: inactive; CHOP UPR activ: inactive; B2AR ag: inactive; CHOP inh: inactive

Results for CCOC(=O)c1c(-c2ccccc2)csc1NC(=O)CCN1C(=O)c2ccccc2C1=O ?
p-CIP stab down: inactive; Dynein cargo inh: inactive; XBP1 UPR activ: inactive; CHOP UPR activ: inactive; B2AR ag: inactive; CHOP inh: inactive

How did CCOc1ccc(NS(=O)(=O)c2ccc3c(c2)CCN3C(=O)C2CCC2)cc1 do in these assays?
p-CIP stab down: inactive; Dynein cargo inh: inactive; XBP1 UPR activ: inactive; CHOP UPR activ: inactive; B2AR ag: inactive; CHOP inh: 82

What do the screens show for `CCCCCC1CC(CC(=O)Nc2ccc([N+](=O)[O-])cc2)OC1=O` (stereo unspecified)?
p-CIP stab down: inactive; Dynein cargo inh: inactive; XBP1 UPR activ: inactive; CHOP UPR activ: inactive; B2AR ag: inactive; CHOP inh: 90.8

How did O=C(NCCCN1CCCC1=O)C(=O)Nc1cccc(F)c1 do in these assays?
XBP1 UPR activ: inactive; CHOP UPR activ: inactive; B2AR ag: inactive

How did CCc1ccc(OCc2nnc(NC(=O)c3cccs3)s2)cc1 do in these assays?
p-CIP stab down: inactive; Dynein cargo inh: inactive; XBP1 UPR activ: inactive; CHOP UPR activ: inactive; B2AR ag: inactive; CHOP inh: 71.6

How did Cc1ccc(C)n1-n1c(C)nc2sc(-c3ccccc3)cc2c1=O do in these assays?
p-CIP stab down: inactive; Dynein cargo inh: inactive; XBP1 UPR activ: inactive; CHOP UPR activ: inactive; B2AR ag: inactive; CHOP inh: 76.9

Results for Cc1ccc(-c2nnc(SCC(=O)N/N=C/c3ccc(C)s3)n2-c2ccc(C)cc2)cc1 ?
p-CIP stab down: inactive; Dynein cargo inh: inactive; XBP1 UPR activ: inactive; CHOP UPR activ: inactive; B2AR ag: inactive; CHOP inh: 75

How did Cc1ccc2cc(C)c(N3CCN(c4ccccn4)CC3)nc2c1 do in these assays?
p-CIP stab down: inactive; Dynein cargo inh: inactive; XBP1 UPR activ: inactive; CHOP UPR activ: inactive; B2AR ag: inactive; CHOP inh: 74

Results for C=CCN1C(=O)/C(=C\C=C2\N(C)c3ccccc3C2(C)C)SC1=S ?
p-CIP stab down: inactive; Dynein cargo inh: inactive; XBP1 UPR activ: inactive; CHOP UPR activ: inactive; CHOP inh: inactive

What do the screens show for `CC(C)(C)c1cc(C(F)(F)F)nc(SCCCNC(=O)c2ccco2)n1`?
p-CIP stab down: inactive; Dynein cargo inh: inactive; XBP1 UPR activ: inactive; CHOP UPR activ: inactive; B2AR ag: inactive; CHOP inh: 86

What do the screens show for `Cn1c2c(c(=O)n(C)c1=O)CN(CC1CCCO1)CN2` (stereo unspecified)?
p-CIP stab down: inactive; Dynein cargo inh: inactive; XBP1 UPR activ: inactive; CHOP UPR activ: inactive; B2AR ag: inactive; CHOP inh: 73.0

What do the screens show for `CC(C)Cn1c(N)c(C(=O)COC(=O)c2nccnc2N)c(=O)n(C)c1=O`?
XBP1 UPR activ: inactive; CHOP UPR activ: inactive; B2AR ag: inactive

What do the screens show for `COc1ccc(NC(=O)c2cc3n(n2)C(C(F)(F)F)CC(c2ccco2)N3)cc1` (stereo unspecified)?
p-CIP stab down: inactive; Dynein cargo inh: inactive; XBP1 UPR activ: inactive; CHOP UPR activ: inactive; B2AR ag: inactive; CHOP inh: inactive

What do the screens show for `COc1ccc(CC(=O)Nc2cccc(S(=O)(=O)N3CCCCCC3)c2)cc1OC`?
p-CIP stab down: inactive; Dynein cargo inh: inactive; B2AR ag: inactive; CHOP inh: 71
